Source: PubChem BioAssay
L major viab: Leishmania major promastigote growth inhibition. Leishmania major promastigotes, resazurin fluorescence viability. AID 1063. inhibition, % at 10 µM. hit rate 9% among 200,000;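 further: promastigotes grown with compound for 44 hours at 28 °C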
Wee1 degr inh: blocks degradation of human Wee1 kinase; reporter increase, % at 5 µM; P30291; hit rate 1.2% among 220,000; HeLa Luc-Wee1K328M stability, luciferase luminescence; 100% = proteasome inhibitor MG132 effect;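 active means activation above the mean of all tested compounds plus 3 SD, set per screening run, cut at about 8.8% in these data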;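 further: cells exposed to compound for 20 h before luminescence read; 0% = DMSO alone and 100% = MG132 at 30 µM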
CHOP inhibitor: blocks CHOP induction under ER stress | CHO-K1 CHOP-promoter luciferase, tunicamycin-induced, 15-18 h | inhibition, % at 10 µM | hit rate 3.8% among 220,000 | AID 2732;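 active means compounds that reduced the stress-induced luciferase reporter signal by more than about 70% of percent inhibition, limit read from the data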;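 further: 0% = tunicamycin plus vehicle and 100% = wells without tunicamycin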
Rad51 HR inh: blocks human Rad51 in homologous recombination; Q06609; hRad51 DNA strand exchange, fluorescence dequenching; hit rate 0.085% among 200,000; inhibition, % at 10 µM; AID 1385;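 active means inhibition above 40% at the single screening dose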;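 further: 0% = DMSO control wells and 100% = blanks with heterologous ssDNA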
Target sequence (Q06609 whole entry, looked up): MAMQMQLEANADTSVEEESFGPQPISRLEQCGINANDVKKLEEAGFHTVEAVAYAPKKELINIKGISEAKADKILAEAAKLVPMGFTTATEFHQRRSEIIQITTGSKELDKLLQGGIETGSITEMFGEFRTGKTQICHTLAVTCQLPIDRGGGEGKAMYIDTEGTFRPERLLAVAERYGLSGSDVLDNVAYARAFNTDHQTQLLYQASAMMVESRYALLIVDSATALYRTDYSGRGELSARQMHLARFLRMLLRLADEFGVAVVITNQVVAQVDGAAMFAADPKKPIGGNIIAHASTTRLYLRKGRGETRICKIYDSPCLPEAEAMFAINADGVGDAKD
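Material: hRad51 filaments on single-stranded DNA; Reagent: Donor/quencher-labelled 47-bp dsDNA substrate; Compound: 10 µM final, single point; Schedule: 37 °C 15-min filament assembly, 30-min compound preincubation, 15-min exchange; Technique: FRET fluorescence, excitation 485 nm, emission 520 nm; Benchmarks: control wells and blank wells on each plate.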
Arbovirus inh: blocks arbovirus infection; inhibition, % at 10 µM; arbovirus infection cell-based antiviral screen; hit rate 0.37% among 200,000; in the data active means inhibition above about 30%
PKD1 inh: PKD1 (human) kinase inhibition; Q15139; PKD1 kinase fluorescence polarization assay; inhibition, % (no concentration beside the values); hit rate 0.056% among 200,000; AID 797
The depositor's hits bear a star; . = no result shown. An excerpt weighted towards active compounds, which were near 12% of everything screened. Unless noted, no stated cut-off is given here; in the data, active means inhibition above about 50%; inactive means the rest.

SMILES | L major viab | Wee1 degr inh | CHOP inhibitor | Rad51 HR inh | Arbovirus inh | PKD1 inh
Cc1cc(C)n2nc(SCC(=O)N(C)c3c(N)n(Cc4ccccc4)c(=O)[nH]c3=O)nc2n1 | -7 | 2 | -10 | -4 | 2 | -5
CSc1ccc(CN2CCN(Cc3ccc([N+](=O)[O-])cc3)CC2)cc1 | 91* | -1 | 36 | 6 | -11 | -5
O=C(CN1C(=O)S/C(=C\C=C\c2ccccc2)C1=O)Nc1ccc(O)cc1 | 31 | 2 | 91* | 2 | -18 | -5
COc1cc(-c2nc(-c3ccccc3)c(-c3cc([N+](=O)[O-])ccc3C)[nH]2)cc(OC)c1OC | 100* | 0 | 40 | 0 | -24 | -1
COc1ccc(-c2n[nH]c(C(F)(F)F)c2-c2cc3ccccc3o2)c(O)c1 | 37 | 0 | 105* | -2 | -28 | -3
Cc1ccc(S(=O)(=O)N(C)c2ccc(OCC(=O)Nc3nnc(C4CC4)s3)cc2)cc1 | 96* | 2 | 18 | 9 | 15 | 0
COc1ccc(-n2cc(CN3CCCC3)c(-c3cccc(F)c3)n2)cc1 | 44 | 0 | -9 | -18 | 1 | 4
CC(=O)c1c(C)nc2ccccc2c1N | 96* | -1 | 7 | 14 | 3 | 2
COc1cc(C(=O)O/N=C(\N)c2ccccn2)cc(OC)c1OC | . | 4 | -9 | -4 | . | .
Cc1ccccc1OCCCN1C(=O)C(=O)c2cccc(C)c21 | 20 | -3 | 107* | . | -32 | -12
O=C(CN(c1ccc(F)cc1)S(=O)(=O)c1ccc2c(c1)OCCO2)Nc1ccccc1 | 80* | 0 | -12 | -3 | 9 | -4
Cc1cc(C)cc(N(C(=O)c2sc(C)nc2C)C(C(=O)NC(C)(C)C)c2ccncc2)c1 (stereo unspecified) | -6 | 6 | 12 | -7 | -5 | -3
O=C(N/N=C/c1sc2ccccc2c1O)c1cccc2ccccc12 | 86* | 0 | 50 | -137 | -35 | -8
Cc1ccc(S(=O)(=O)NN=C2CCC(C(C)(C)C)CC2)cc1[N+](=O)[O-] (stereo unspecified) | -9 | 1 | 45 | -8 | -15 | 12
Cc1n[nH]c(=O)n1-c1ccc(OCc2ccccc2)cc1 | -5 | -2 | -1 | . | 0 | -4
Cc1ccc(C(=O)O)cc1NC(=O)CSc1ncnc2sc3c(c12)CCC3 | . | 4 | 4 | . | . | .
CCNC(=O)C12CCC(C)(C(=O)O1)C2(C)C (stereo unspecified) | -12 | -2 | 7 | 5 | 6 | 3
COc1ccc(C)cc1NC(=O)c1cc2c(CO)cnc(C)c2oc1=N | -4 | 9.2* | -11 | -3 | 1 | -9
c1ccc(-c2nc(N3CCNCC3)nc3ccccc23)cc1 | 100* | -2 | 20 | -4 | -8 | -8
Cc1nc(-c2ccc(NC(=O)c3ccccc3Br)cc2)cs1 | 71* | 0 | 27 | 8 | -11 | -10
Cc1ccc(C)c(NC(=O)C2CCCN2/C=C/C(=O)C(F)(F)F)c1 (stereo unspecified) | -6 | -1 | 14 | 6 | 11 | -3
CCOC(=O)C1C(c2ccccc2Cl)NC(=O)N(C)C1(O)C(F)(F)F (stereo unspecified) | 3 | 1 | 70* | 0 | 12 | -10
COc1ccc(Cl)cc1C(=O)N(Cc1nc(-c2cccc(C)c2)no1)C(C)C | 85* | -1 | 64 | 5 | 23 | 7
OC[C@H]1O[C@@H](n2cnc3c(NCCc4ccccc4)ncnc32)C(O)[C@H]1O (stereo partly specified) | . | . | -2 | . | . | .
COc1ccc(CCNC(=O)c2ccc(CN3CCC(Cc4ccccc4)CC3)cc2)cc1OC | 5 | -3 | 21 | -33 | 3 | -2
SMILES | L major viab | Wee1 degr inh | CHOP inhibitor | Rad51 HR inh | Arbovirus inh | PKD1 inh
Cc1ccccc1NC(=S)N(CCCN1CCOCC1)Cc1ccccn1 | 65* | -2 | 17 | -7 | 9 | -5
CC(C)C(NC(=O)C(c1ccccc1)c1ccccc1)c1nc2ccccc2[nH]1 (stereo unspecified) | 10 | 5 | 77* | -3 | -4 | -7
CCOC(CNC(=O)Cn1nc(C)c2ccccc21)OCC | -6 | -2 | -9 | -8 | 2 | -6
CCN1CCN(c2cc(C)nc(-c3ccccc3O)n2)CC1 | . | -1 | -17 | -7 | . | .
Cc1cc(/C=N/n2cnnc2)c(C)n1-c1ccc(Cl)cc1Cl | 41 | 0 | 31 | 7 | -13 | -4
CCC(NC(=O)c1ccccc1NC(=O)c1ccco1)C(=O)NC1CCCCC1 (stereo unspecified) | 21 | 1 | 1 | . | 0 | 3
C/C(=N/NC(=O)CNC(=O)C(c1ccccc1)c1ccccc1)c1ccco1 | . | -2 | 2 | 14 | . | .
Cc1nc2c(Br)cc(Br)cc2cc1O | -5 | 0 | 81* | 3 | 25 | -7
CCOC(=O)c1c(-c2ccccc2)oc2ccc(O)c(CN(C)C)c12 | 100* | 3 | 15 | -5 | -14 | 2
COc1ccc(/C=N/OCC(=O)N=Nc2c(O)[nH]c3ccc(Br)cc23)cc1OC | 63* | 1 | 24 | 2 | -29 | -6
CC(c1ccco1)N(C(=O)C12CC3CC(CC(C)(C3)C1)C2)c1ccccn1 (stereo unspecified) | 6 | -4 | 87* | 12 | 1 | -2
CCOC(=O)CN1C(=O)N[C@@H](CCc2ccccc2)[C@H](C(=O)OC)[C@H]1C | . | . | . | -7 | . | .
COc1ccc(C2(O)CC3CCC(C2)N3c2cc(C)nc(-c3ccccc3)n2)cc1 (stereo unspecified) | 63* | 1 | 60 | -3 | -25 | -3
Cc1ccc2c(c1)cc(CN(Cc1cccnc1)C(=O)NCc1ccccc1)c1nnnn12 | 100* | -4 | 26 | -1 | 0 | -2
CC(=O)c1cccc(NC(=O)c2nc(-c3ccccc3)oc2C)c1 | -4 | 4 | 11 | -3 | -4 | 1
COCCNC(=O)C(C)N(c1ccc(OC)cc1)S(C)(=O)=O (stereo unspecified) | -6 | 10* | 18 | -5 | -4 | 3
Cn1nc(C(=O)OCC(=O)Nc2cccc(S(=O)(=O)N3CCCC3)c2)c2ccccc2c1=O | . | 3 | 12 | 8 | . | .
CC1(C)CC(=O)C2=C(C1)Nc1cc3c(cc1C2c1ccc2c(c1)OCO2)OCO3 (stereo unspecified) | 99* | 3 | 23 | -3 | -13 | -2
COc1ccc(NC(=O)c2ccc3c(c2)NC(=O)CS3)cc1S(=O)(=O)Nc1ccc(Br)cc1 | 16 | 1 | -25 | 5 | -23 | -6
COc1ccccc1NNC(=O)c1cccnc1Oc1ccccc1 | . | 4 | 1 | 13 | . | .
O=C(COC(=O)c1cccnc1Cl)Nc1nc(-c2ccccc2)cs1 | 3 | -2 | 27 | -4 | 0 | 1
Cc1ccccc1Cn1cccc1/C=C1/C(=N)N2C=CSC2=NC1=O | 10 | 1 | 25 | -16 | -8 | 1
Cn1nc(-c2ccc(Cl)cc2)c2cc(C(=O)NCC3CCCO3)sc21 (stereo unspecified) | 4 | 3 | 47 | 6 | 9 | 0
COc1cccc(/C=N/NC(=O)CCc2c(C)n[nH]c2C)c1O | . | -1 | 9 | 17 | . | .
C1=CC2CC1CC2CN1CCN(c2ccccc2)CC1 (stereo unspecified) | 85* | -1 | 19 | -4 | -17 | 2
